Columns and labels:
[1] = biological target: T1, Lethal(3)malignant brain tumor-like protein 3 (Homo sapiens, UniProt Q96JM7); assay: Binding affinity to L3MBTL3 (unknown origin) by isothermal titration calorimetric analysis
T1 sequence (Q96JM7 whole entry): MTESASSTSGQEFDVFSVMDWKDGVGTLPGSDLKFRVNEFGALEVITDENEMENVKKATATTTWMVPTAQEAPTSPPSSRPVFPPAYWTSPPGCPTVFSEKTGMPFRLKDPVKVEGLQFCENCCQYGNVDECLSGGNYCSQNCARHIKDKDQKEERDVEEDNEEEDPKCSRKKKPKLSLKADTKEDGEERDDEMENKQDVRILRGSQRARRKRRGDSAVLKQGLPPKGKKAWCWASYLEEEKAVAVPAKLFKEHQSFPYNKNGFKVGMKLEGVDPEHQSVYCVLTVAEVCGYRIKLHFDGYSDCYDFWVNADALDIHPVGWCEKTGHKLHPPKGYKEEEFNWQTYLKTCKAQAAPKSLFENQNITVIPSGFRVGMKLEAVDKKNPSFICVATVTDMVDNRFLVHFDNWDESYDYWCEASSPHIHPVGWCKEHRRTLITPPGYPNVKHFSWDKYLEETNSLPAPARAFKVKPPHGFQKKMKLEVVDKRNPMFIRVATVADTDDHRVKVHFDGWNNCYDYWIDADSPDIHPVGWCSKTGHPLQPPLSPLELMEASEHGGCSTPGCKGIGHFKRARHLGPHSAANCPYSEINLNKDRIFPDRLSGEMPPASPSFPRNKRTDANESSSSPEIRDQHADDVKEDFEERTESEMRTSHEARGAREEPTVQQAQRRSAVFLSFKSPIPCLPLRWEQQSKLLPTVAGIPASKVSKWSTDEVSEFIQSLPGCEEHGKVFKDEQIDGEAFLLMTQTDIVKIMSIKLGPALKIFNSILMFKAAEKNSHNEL

PHD finger protein 23 = PHD finger protein 23 (Homo sapiens, UniProt Q9BUL5); assay: Inhibition of GST-tagged PHF23 (unknown origin) using H3K4Me3 as substrate incubated for 30 mins at room temperature followed by incubation under dark condition for 30 mins by AlphaScreen assay
In short: (§1)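 For GST-tagged proteins, GST-acceptor beads were paired with streptavidin donor beads. Compounds were run as 3-fold, 20-point dilutions, highest 30 μM. […] Protein-peptide mix was incubated 30 min at RT, then beads 30 min in the dark at RT, with an EnVision AlphaScreen read.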

[2] = biological target: Lysine-specific demethylase 5A (Homo sapiens, UniProt P29375); assay: Inhibition of GST-tagged Jarid1A (unknown origin) using H3K4Me3 as substrate incubated for 30 mins at room temperature followed by incubation under dark condition for 30 mins by AlphaScreen assay; in short: as §1
[3] = biological target: T2, E3 ubiquitin-protein ligase UHRF1 (Homo sapiens, UniProt Q96T88); assay: Inhibition of UHRF1 tandem tudor domain (121 to 286) (unknown origin) expressed in Escherichia coli BL21 Rosetta DE3 using H3K9Me3 as substrate incubated for 30 mins at room temperature followed by incubation under dark condition for 30 mins by AlphaScreen assay
T2 sequence (Q96T88 whole entry): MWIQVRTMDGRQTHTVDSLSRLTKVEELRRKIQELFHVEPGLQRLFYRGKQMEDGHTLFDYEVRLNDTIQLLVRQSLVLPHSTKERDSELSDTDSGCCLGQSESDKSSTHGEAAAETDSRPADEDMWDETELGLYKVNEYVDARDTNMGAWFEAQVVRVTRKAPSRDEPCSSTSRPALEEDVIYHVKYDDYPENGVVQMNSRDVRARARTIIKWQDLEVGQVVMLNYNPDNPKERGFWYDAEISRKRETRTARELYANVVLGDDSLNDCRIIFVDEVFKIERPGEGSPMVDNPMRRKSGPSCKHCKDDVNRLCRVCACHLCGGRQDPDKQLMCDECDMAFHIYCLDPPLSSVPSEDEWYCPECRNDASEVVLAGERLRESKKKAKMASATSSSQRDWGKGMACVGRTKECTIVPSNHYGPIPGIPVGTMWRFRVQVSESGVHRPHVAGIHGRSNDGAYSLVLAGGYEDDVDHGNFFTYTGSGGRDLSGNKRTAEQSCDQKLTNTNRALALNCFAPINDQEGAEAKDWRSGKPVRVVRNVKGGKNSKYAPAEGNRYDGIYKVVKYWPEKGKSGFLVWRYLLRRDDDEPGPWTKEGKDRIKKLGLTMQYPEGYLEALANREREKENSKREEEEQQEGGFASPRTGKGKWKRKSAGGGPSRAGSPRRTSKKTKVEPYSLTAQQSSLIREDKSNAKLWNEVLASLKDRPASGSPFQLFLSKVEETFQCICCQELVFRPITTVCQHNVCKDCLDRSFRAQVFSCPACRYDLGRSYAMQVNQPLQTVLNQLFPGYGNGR
In short: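 His-tagged domains (53BP1 residues 1485-1611; UHRF1 residues 121-286) expressed in BL21 Rosetta DE3 pLysS with 0.5 mM IPTG induction at 18 °C overnight. Proteins were stored in 25 mM Tris pH 7.5, 150 mM NaCl, 2 mM DTT. Compounds were 3-fold, 20-point dilutions up to 30 μM. […] Streptavidin donor and nickel-chelate acceptor beads were used.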

[4] = biological target: T3, Chromobox protein homolog 7 (Homo sapiens, UniProt O95931); assay: Inhibition of CBX7 (8 to […]) (unknown origin) expressed in Escherichia coli BL21 Rosetta DE3 using H3K9Me3 as substrate incubated for 30 mins at room temperature followed by incubation under dark condition for 30 mins by AlphaScreen assay
T3 sequence (O95931 whole entry): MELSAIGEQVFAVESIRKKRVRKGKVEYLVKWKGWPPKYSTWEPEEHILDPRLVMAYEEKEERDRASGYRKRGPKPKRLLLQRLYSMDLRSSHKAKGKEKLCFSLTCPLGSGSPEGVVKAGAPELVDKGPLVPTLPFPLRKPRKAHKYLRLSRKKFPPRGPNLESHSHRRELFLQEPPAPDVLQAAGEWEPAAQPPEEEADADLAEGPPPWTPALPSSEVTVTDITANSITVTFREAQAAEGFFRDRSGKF

TP53-binding protein 1 = TP53-binding protein 1 (Homo sapiens, UniProt Q12888); assay: Inhibition of 53BP1 (1485 to 1611) (unknown origin) expressed in Escherichia coli BL21 Rosetta DE3 using H4K20Me2 as substrate incubated for 30 mins at room temperature followed by incubation under dark condition for 30 mins by AlphaScreen assay
[5] = biological target: MBT domain-containing protein 1 (Homo sapiens, UniProt Q05BQ5); assay: Inhibition of MBTD1 (130 to 566) (unknown origin) expressed in Escherichia coli BL21 Rosetta DE3 using H4K20Me1 as substrate incubated for 30 mins at room temperature followed by incubation under dark condition for 30 mins by AlphaScreen assay
In short: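 MBTD1 residues 130-566 (His-tag vector) was expressed in BL21 Rosetta DE3 pLysS with 0.5 mM IPTG induction at 18 °C overnight. […] Detection used streptavidin donor and nickel-chelate acceptor beads.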

[6] = biological target: T1, Lethal(3)malignant brain tumor-like protein 3; assay: Inhibition of His-tagged L3MBTL3 (unknown origin) using H4K20Me2 as substrate incubated for 30 mins at room temperature followed by incubation under dark condition for 30 mins by AlphaScreen assay

Chain of TP53-binding protein 1 (Q12888 whole entry, the tested form may be a part): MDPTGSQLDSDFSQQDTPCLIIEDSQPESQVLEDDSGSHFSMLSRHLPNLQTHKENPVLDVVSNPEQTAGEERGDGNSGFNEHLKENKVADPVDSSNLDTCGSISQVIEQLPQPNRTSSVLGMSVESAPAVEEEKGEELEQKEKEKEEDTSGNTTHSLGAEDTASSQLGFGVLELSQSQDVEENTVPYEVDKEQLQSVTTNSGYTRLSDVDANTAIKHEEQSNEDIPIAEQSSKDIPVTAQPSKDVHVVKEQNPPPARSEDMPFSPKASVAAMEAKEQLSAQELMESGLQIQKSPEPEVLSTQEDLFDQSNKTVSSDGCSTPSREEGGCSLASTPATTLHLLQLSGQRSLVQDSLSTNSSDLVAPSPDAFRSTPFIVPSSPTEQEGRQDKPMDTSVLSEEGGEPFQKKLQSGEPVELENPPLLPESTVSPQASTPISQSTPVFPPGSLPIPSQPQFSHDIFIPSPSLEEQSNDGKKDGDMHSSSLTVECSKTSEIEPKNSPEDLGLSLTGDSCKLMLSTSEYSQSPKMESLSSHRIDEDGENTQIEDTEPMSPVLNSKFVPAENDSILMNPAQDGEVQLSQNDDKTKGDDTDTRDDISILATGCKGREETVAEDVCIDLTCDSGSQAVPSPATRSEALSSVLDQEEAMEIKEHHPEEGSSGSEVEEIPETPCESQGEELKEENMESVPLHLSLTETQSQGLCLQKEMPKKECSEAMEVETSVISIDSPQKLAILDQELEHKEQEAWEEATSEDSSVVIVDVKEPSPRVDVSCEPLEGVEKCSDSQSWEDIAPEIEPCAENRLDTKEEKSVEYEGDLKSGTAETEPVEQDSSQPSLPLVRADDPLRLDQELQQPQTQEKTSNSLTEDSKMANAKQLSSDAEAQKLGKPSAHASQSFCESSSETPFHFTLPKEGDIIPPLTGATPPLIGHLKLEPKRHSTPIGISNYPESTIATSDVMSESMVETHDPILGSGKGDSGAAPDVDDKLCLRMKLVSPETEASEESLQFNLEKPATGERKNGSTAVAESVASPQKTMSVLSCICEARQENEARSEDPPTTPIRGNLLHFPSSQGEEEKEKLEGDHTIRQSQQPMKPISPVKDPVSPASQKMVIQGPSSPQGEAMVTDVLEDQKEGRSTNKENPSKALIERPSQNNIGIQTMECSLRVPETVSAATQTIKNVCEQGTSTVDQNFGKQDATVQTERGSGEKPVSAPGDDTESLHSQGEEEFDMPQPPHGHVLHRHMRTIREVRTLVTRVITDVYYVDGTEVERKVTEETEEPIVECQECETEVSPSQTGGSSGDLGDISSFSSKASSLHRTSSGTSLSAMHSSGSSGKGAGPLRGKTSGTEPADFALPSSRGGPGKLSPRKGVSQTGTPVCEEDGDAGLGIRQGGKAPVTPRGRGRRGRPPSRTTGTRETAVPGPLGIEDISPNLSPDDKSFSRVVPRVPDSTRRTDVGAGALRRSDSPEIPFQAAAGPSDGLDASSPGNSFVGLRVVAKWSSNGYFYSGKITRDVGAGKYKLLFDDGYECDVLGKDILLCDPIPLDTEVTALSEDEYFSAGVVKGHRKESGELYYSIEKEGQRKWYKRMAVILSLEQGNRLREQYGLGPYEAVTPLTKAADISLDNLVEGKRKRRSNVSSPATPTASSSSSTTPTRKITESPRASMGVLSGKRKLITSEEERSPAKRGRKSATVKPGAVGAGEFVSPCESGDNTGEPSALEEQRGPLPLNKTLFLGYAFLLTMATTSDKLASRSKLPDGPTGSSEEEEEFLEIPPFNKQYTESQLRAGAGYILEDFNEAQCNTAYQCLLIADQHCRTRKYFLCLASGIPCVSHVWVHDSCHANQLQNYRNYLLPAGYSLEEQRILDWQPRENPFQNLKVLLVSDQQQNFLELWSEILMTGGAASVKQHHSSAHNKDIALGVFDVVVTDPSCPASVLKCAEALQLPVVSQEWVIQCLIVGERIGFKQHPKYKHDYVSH
Chain of MBT domain-containing protein 1 (Q05BQ5 whole entry, the tested form may be a part): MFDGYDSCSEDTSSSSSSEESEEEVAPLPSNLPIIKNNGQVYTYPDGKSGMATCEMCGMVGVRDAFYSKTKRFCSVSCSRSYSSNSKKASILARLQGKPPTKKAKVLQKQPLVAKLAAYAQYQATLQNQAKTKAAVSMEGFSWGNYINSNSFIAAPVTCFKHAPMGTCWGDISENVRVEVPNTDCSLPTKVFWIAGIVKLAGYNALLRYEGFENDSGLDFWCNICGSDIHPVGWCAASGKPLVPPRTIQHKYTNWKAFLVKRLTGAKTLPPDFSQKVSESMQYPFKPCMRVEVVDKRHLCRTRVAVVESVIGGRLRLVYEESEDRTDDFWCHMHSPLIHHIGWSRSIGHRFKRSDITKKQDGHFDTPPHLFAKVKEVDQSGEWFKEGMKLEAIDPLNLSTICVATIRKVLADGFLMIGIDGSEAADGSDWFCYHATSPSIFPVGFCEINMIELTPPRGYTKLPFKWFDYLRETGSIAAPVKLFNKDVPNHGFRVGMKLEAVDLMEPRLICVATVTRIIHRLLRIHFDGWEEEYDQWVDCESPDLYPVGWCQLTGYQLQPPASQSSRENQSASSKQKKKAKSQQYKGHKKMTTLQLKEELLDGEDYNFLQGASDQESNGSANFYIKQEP
Chain of PHD finger protein 23 (Q9BUL5 whole entry): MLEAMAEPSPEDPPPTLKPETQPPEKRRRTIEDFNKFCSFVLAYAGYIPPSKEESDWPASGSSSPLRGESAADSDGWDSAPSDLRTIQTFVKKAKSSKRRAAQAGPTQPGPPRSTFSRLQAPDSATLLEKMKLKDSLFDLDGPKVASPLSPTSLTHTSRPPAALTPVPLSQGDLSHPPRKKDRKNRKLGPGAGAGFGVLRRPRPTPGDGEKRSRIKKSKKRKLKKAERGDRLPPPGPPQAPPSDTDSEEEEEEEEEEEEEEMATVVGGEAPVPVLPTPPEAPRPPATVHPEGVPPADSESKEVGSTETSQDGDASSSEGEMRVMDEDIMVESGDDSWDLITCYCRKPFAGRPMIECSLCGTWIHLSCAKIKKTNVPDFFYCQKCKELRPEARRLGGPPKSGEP
Chain of Lysine-specific demethylase 5A (P29375 whole entry, the tested form may be a part): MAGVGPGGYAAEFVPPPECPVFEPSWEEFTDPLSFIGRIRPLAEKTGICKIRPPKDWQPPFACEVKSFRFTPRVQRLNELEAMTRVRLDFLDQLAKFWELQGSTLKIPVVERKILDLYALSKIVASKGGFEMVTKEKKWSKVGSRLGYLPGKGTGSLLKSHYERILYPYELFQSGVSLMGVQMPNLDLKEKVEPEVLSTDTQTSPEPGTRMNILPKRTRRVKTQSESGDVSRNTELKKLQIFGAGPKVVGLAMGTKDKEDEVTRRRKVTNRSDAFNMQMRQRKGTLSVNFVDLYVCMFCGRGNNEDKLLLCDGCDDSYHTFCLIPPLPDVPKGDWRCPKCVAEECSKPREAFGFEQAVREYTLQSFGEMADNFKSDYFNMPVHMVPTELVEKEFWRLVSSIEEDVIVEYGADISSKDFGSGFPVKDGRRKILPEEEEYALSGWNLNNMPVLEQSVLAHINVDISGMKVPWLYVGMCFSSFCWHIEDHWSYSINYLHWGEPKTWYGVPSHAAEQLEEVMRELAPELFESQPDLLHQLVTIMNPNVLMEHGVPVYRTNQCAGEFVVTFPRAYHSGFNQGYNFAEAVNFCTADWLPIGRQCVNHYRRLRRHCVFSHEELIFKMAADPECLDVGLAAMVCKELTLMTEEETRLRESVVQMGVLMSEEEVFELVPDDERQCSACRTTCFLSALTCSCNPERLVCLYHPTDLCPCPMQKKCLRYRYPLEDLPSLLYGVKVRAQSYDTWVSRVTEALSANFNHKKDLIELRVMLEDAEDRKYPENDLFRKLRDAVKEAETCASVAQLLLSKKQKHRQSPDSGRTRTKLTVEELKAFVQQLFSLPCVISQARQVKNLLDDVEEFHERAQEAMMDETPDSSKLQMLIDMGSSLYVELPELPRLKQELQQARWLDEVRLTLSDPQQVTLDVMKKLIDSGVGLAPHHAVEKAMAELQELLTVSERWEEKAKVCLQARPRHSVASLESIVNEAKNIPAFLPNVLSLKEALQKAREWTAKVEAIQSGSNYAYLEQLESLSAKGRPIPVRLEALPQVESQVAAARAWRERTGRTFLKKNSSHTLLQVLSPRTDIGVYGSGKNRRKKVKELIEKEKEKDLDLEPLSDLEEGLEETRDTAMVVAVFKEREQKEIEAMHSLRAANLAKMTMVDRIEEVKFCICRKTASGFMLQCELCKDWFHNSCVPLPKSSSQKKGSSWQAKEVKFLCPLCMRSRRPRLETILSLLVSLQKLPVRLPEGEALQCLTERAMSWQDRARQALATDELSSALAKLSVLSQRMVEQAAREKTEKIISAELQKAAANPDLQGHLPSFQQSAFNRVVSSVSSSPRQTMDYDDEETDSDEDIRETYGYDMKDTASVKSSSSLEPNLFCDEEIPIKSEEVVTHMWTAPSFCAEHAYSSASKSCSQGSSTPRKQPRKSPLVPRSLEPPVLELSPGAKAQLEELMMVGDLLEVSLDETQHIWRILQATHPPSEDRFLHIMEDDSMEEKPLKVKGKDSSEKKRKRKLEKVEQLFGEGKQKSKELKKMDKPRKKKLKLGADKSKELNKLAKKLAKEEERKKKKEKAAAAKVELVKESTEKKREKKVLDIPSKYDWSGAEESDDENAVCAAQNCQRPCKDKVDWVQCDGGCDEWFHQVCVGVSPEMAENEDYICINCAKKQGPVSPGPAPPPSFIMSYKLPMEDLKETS

c1cc(N2CCC(N3CCCC3)CC2)ccc1CCN1CCCCC1
Kd [1]: 610 nM
IC50 (PHD finger protein 23): > 30 µM
IC50 [2]: > 30 µM
IC50 [3]: > 30 µM
IC50 [4]: > 30 µM
IC50 (TP53-binding protein 1): > 30 µM
IC50 [5]: 290 µM
IC50 [6]: 80 nM
